Measured values reported in ChEMBL document CHEMBL4513216, “Probing the Open Global Health Chemical Diversity Library for Multistage-Active Starting Points for Next-Generation Antimalarials” (ACS Infect Dis, 2020).

test: Toxicity liver stage against HepG2, at 10uM; type: cell-based; parameters: test concentration 10 uM, cell line HepG2-A16-CD81EGFP; settings: human, HepG2-A16-CD81EGFP cells; read-out: INHIBITION
Method in brief: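 Uninfected HepG2-A16-CD81EGFP cells, 3 × 10^3 per well, 1536-well, plated on prespotted compound at 10 μM final, parasite-free screening media added to match infected plates; puromycin 10 μM positive, DMSO 0.5% negative; run in parallel with 48 h PbLuc assay at 37 °C, 5% CO2; viability by CellTiter-Glo luminescence, normalized to controls.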

In order of rising cytotoxicity at 10 µM:
1. Cc1cccc(CNCC2COC3(CCCC3)O2)c1C (centres undefined)  -150%
2. Cc1nc(CN2C(=O)CC[C@@H]3[C@H]2CCN3C2CCOCC2)cs1  -147%
3. CCOCC1CN(CCc2ccccc2)Cc2c1cnn2C (centres undefined)  -120%
4. COc1cc(N2C[C@@H]3COC[C@@H](Cc4nnc(C)o4)[C@@H]3C2)ncn1  -112%
5. O=C(COc1ccccc1)N1C[C@@H]2COC[C@]2(COc2cccnc2)C1  -100%
6. CN(C)C(=O)N1CCn2cc(CNC(=O)CC3CC3)nc2C1  -80.2%
7. Cc1n[nH]cc1CNC1CCN(c2ccc(F)cc2)CC1  -54%
8. Cc1n[nH]c(C)c1CCC(=O)NCC1CCOc2ccccc2C1 (centres undefined)  -45.6%
9. O=C(CN1CCOC1=O)N1CCc2nnc(Cc3ccccc3)n2CC1  -45.6%
10. O=C(CCn1cncn1)NC1CCS(=O)(=O)C1 (centres undefined)  -45.4%
11. Cc1ccc(SC2CCCC2)c(C(=O)NCCc2n[nH]c(=O)[nH]2)c1  -45.3%
12. Cn1c(CCN2CCN(CCc3ccccc3)CC2)nc2ccccc21  -43.7%
13. COc1cccc2ccn(CC(=O)NCC(C)C)c12  -36.5%
14. CC(C)CN1CCC(NC(=O)c2ccc(F)cc2I)CC1  -33.9%
15. Cc1ccn2ncc(C(=O)N3CCCC(n4cccn4)C3)c2n1 (centres undefined)  -24.3%
16. COc1ccc(NC(=O)C2CCCO2)cc1OCc1cccnc1 (centres undefined)  -23.6%
17. O=C(CCc1ccccc1F)NS(=O)(=O)c1ccc2c(c1)OCCO2  -18.6%
18. Cc1ccc2oc(CNC(C)c3nnc4n3CCCC4)cc2c1 (centres undefined)  -17.9%
19. CC1(C)CC(N(Cc2ccncc2)Cc2cccnc2)CC(C)(C)N1  -14.6%
20. COc1ccc(C(=O)N2CCOCC(CO)C2)cc1N1CCOCC1 (centres undefined)  -14%
21. COCCCN1CCN(C(=O)C(c2cccc(F)c2)N(C)C)CC1 (centres undefined)  -13.1%
22. CN1CCN(C(=O)c2ccc(=O)n(C)c2)c2ccccc21  -11.5%
23. Cc1nc(C)n(CCNS(=O)(=O)NCc2ccccc2)n1  -11.4%
24. Cc1ccccc1C1CCCN1C(=O)CN1CC2(CCNCC2)OC1=O (centres undefined)  -11.1%
25. Cc1nc(C)n(CC2CN(c3ccc(C#N)cn3)CCO2)n1 (centres undefined)  -10.5%
26. CCCN(Cc1ccccc1)Cn1nc(C)c2c(C)onc2c1=O  -9.98%
27. Cn1ncc2c1CCCC2NCc1cccc2c1OCCCO2 (centres undefined)  -9.86%
28. Cc1cnn(CC2CN(Cc3nc(-c4ccsc4)no3)CCO2)c1 (centres undefined)  -9.74%
29. C=Cc1ccc(C(=O)N2CCCC(Nc3ccccc3)C2)cc1 (centres undefined)  -9.01%
30. CNS(=O)(=O)c1ccc(CNC(=O)Nc2cn[nH]c2)cc1  -8.75%
31. COCCC(=O)Nc1cnn(COc2ccc(F)cc2Cl)c1  -8.68%
32. Cc1nnc(N2C[C@@H](OCCCn3cccn3)[C@H]3OCCC[C@H]32)s1  -8.19%
33. O=C(NCc1ccccc1F)Nc1ccn(CCN2CCOCC2)n1  -7.85%
34. Cn1nnc(NCc2ccc(-c3ccc(Cl)cc3)o2)n1  -7.15%
35. CC(NC(=O)NCCN1CCCCCC1=O)c1nncn1C (centres undefined)  -7%
36. CCN(CC)CC(=O)Nc1ccc(-n2ccc(C(N)=O)n2)cc1  -6.9%
37. Cc1cc(C[C@@H]2COC[C@H]2NCc2ccccc2C(F)(F)F)on1  -6.15%
38. C=Cn1ncc(CN2C[C@@H]3CCCN3C[C@@H]2Cc2ccccc2)c1C  -5.74%
39. O=C(c1ccccn1)N1CCc2c(nc(N3CCCC3)[nH]c2=O)C1  -5.71%
40. Cc1cc(-c2nn(C)c(Cl)c2CN2CCC3(CC2)[C@H](O)C[C@@H]3O)no1  -5.66%
41. Cc1ccc(CN2CCN(Cc3ccncc3)CC2=O)cc1  -5.64%
42. COc1cc(C)nc(N2CCN(C(=O)c3ccc[nH]3)CC2)n1  -5.11%
43. Cc1nnc(NCc2ccccc2Cl)c(C#N)c1C  -5.06%
44. CCc1ncncc1C(=O)N1CCN(Cc2ccco2)CC1  -4.91%
45. COc1ccc(CN(Cc2cncn2C)CC2CCCO2)c(OC)c1 (centres undefined)  -4.48%
46. Cc1ccc2nc(CSCC(=O)Nc3nnc(C(C)C)s3)cc(=O)n2c1  -4.44%
47. CCC(=O)NC1CCN(c2cccc(CC)c2)CC1  -4.16%
48. Cc1ccc(O)c(C(=O)N2CCCC2CC(=O)c2cnn(C)c2)c1 (centres undefined)  -3.81%
49. CCN(CC)C1CCN(C(=O)NCc2c(C)noc2C)CC1  -3.71%
50. Cc1cccc(C(=O)N2CCN(CCC(C)C)CC2)n1  -3.53%
51. CC(NC(=O)CCC(C)(C)C)C(=O)Nc1ccc(-n2cncn2)cc1 (centres undefined)  -3.46%
52. CC(C)c1nc(CN2CCOC(CNc3cccnn3)C2)cs1 (centres undefined)  -2.93%
53. COCCN1CCOCC12CCN(c1ccc(C#N)cc1)CC2  -2.51%
54. Cc1nc(C)c(C(C)NCc2c(C)nn(CC(C)C)c2N(C)C)s1 (centres undefined)  -2.49%
55. Cc1ccccc1C1(C(=O)NCCN2CCCC(C)C2)CCOCC1 (centres undefined)  -2.34%
56. CCN(C(=O)NCc1ccccc1OC(F)F)C(C)c1cccnc1 (centres undefined)  -2.28%
57. CCCS(=O)(=O)NCc1cccnc1Oc1ccc(C)c(F)c1F  -2.19%
58. C[C@]1(O)CN(Cc2ncccc2F)CC[C@@H]1Oc1cccc(F)c1  -2.11%
59. CCc1nnsc1C(=O)NCCn1nc2ccccn2c1=O  -2.04%
60. CC/N=c1\nc(NCC)nc2n1C(O)(Nc1ccc(C)cc1C)CS2 (centres undefined)  -1.95%
61. O=C1NCC2CN(Cc3ccccc3OCc3ccccn3)CCN12 (centres undefined)  -1.36%
62. Cc1ccc(C)c(CC(=O)NC2CCC(N3C(=O)CCC3=O)CC2)c1 (centres undefined)  -1.32%
63. Nc1c(N2CCOCC2)ncnc1N1CCOCC1  -1.31%
64. Cc1nnc(N2CC[C@H]3C[C@H](C(=O)N4CCOCC4)O[C@H]3C2)s1  -0.671%
65. O=C(N[C@H]1CN(c2nc(CO)cs2)C[C@@H]1C1CC1)C1CCCCC1  -0.464%
66. c1cc(-c2n[nH]cc2-c2ccnc(N3CCCCCC3)n2)ccn1  -0.252%
67. CN1[C@@H]2CC[C@H]1CN(C(=O)CCc1csc(N)n1)CC2  -0.0143%
68. CN(C)CC(=O)N1CCC2(CC1)COc1ccccc1S(=O)(=O)N(C)C2  0.0039%
69. CNC(=O)c1n[nH]c2c1C(c1cccc3c1OC(C)(C)C3)CC(=O)N2 (centres undefined)  0.0642%
70. Cc1cc(C)c(CNC(=O)c2ccc3c(c2)CCC3)c(=O)[nH]1  0.983%
71. CC(=O)c1ccc(CN2CCCC23CCN(c2ccccn2)CC3)cc1  1.5%
72. CC(C)N[C@@H]1CO[C@H](CNC(=O)Nc2ccccc2)[C@H]1O  1.53%
73. CNC(=O)c1cnc(C=Cc2cc(OC)c(O)c(OC)c2)s1  1.64%
74. Cc1nccn1-c1ccc(C(C)NCc2ncc[nH]2)cc1 (centres undefined)  1.91%
75. CCC(=O)Nc1cccc(C(=O)NCCC2=CSC3=NCCCN23)c1  1.93%
76. CCN1C[C@@H]2C[C@H](C(=O)NCc3cccnc3)[C@H](C1)O2  2.01%
77. Cc1cnn(CCNCC(O)COc2cc(Cl)ccc2Cl)c1 (centres undefined)  2.22%
78. O=C(c1ccc(=O)[nH]c1)N1CCC(Oc2cccc(C(F)(F)F)c2)CC1  2.26%
79. CC[C@@]1(O)CCN(c2ncc(Cl)cc2F)C[C@H]1O  2.38%
80. N#Cc1cccc(S(=O)(=O)Nc2c(F)cccc2N2CCCC2)c1  2.62%
81. CCCn1ncc(-c2ccnc(NC3CCSC3)n2)c1C (centres undefined)  2.65%
82. CSc1ncc(CNC(C)c2cnn(-c3ccc(F)cc3F)c2C)cn1 (centres undefined)  2.77%
83. Cc1cc(O)n(-c2ccccc2Cl)c(=O)c1C#N  2.96%
84. NC(=O)CSCC(=O)NCC1CCCC1  3.15%
85. COCCN(C)C[C@@H]1CN(C(=O)NC2CCCCC2)C[C@@H]1CO  3.41%
86. CC(C)=CCCC1(C)C=Cc2c(cc(C)n(CCC(=O)O)c2=O)O1 (centres undefined)  3.46%
87. Cc1ccc(S(=O)(=O)N2CCC(Oc3cccnn3)CC2)c(C)c1  3.47%
88. N#Cc1cccnc1OC1CCN(S(=O)(=O)c2ccc(Br)cc2)CC1  3.61%
89. Cc1cc2n(n1)CC(CNC1CCN(Cc3ccccn3)CC1)CN2 (centres undefined)  3.67%
90. FC(F)(F)c1n[nH]c2c1CN(CCc1ccccn1)CC2  3.76%
91. CCO[C@H]1C[C@@H](O)C12CCN(C1Cc3ccccc3C1)CC2  4.54%
92. CC(C)OC(=O)N1CCCC(c2nccn2Cc2ccncc2)C1 (centres undefined)  4.56%
93. COCC1CN(C(=O)CS(C)(=O)=O)Cc2ncn(CC3CC3)c21 (centres undefined)  5.29%
94. Cc1cc(C)c(S(=O)(=O)Nc2cccc3c2OCCO3)cc1C(=O)O  5.87%
95. Cc1nc[nH]c1-c1nccn1-c1ccc(C(N)=O)c(N2CCCC2)c1  6.23%
96. Cc1ccc(SCC2CNc3nc4ccccc4c(=O)n32)c(C)c1 (centres undefined)  6.76%
97. COCC(=O)N1CCC(c2nccnc2Oc2cccnc2C)CC1  6.79%
98. O=C(c1nc2sccn2c1-c1ncc[nH]1)N1CCCCC1  7.52%
99. Cc1cccc(C)c1OCCNC(=O)NC(C)c1nncn1C (centres undefined)  7.8%
100. CNC(=O)[C@H]1CO[C@H]2CCN(Cc3ccc4ccccc4n3)C[C@H]2C1  8.05%
101. CC(C)Nc1ccnc(N2Cc3cnc(C(C)(C)C)nc3C2)n1  8.33%
102. Cc1nn(C)c(C)c1CNC(=O)CCn1ncc2c(Cl)cccc21  8.38%
103. Cc1noc([C@@H]2CC[C@@H]3[C@@H](CCN3c3nnc(C)s3)O2)n1  9.28%
104. CC(C)c1noc(CCCC(=O)NC(C)c2nnc3n2CCC3)n1 (centres undefined)  9.96%
105. CCN1CCN(c2ccccc2NC(=O)NCc2ccon2)CC1  10.4%
106. Cc1nc(C)n(CC2CCCN2Cc2nnc(-c3ccco3)o2)n1 (centres undefined)  11.4%
107. CC(C)N1CCCC2(CCN(C(=O)COCC(F)(F)C(F)F)C2)C1=O (centres undefined)  13.1%
108. CC(C)(C)n1cc(C2=CCN(CCc3ccccc3)CC2)cn1  14.3%
109. Cc1n[nH]c(SCC(=O)NC(c2ccncc2)C(C)C)n1 (centres undefined)  16.4%
